{"data": "Measured values collected from several papers", "PIK3CD": "Phosphatidylinositol 4,5-bisphosphate 3-kinase catalytic subunit delta isoform (PIK3CD, Homo sapiens, UniProt O00329)", "note": "Lines come from different studies, so protocols differ."}
{"SMILES": "CC(C)S(=O)(=O)c1ccc2nccc(Nc3ccc4sc(C5CCCC5)nc4c3)c2c1", "target": "Phosphatidylinositol 4,5-bisphosphate 3-kinase catalytic subunit delta isoform, with p85 (PIK3CD, Homo sapiens, UniProt O00329)", "effect on": "enzyme activity", "action": "inhibitor", "tested at": "1 µM", "measurement": "activity vs control", "value": "91%"}
{"SMILES": "C1=C/COCc2cc(ccc2OCCN2CCCC2)Nc2nccc(n2)-c2cccc(c2)COC/1", "target": "PIK3CD", "effect on": "binding", "tested at": "0.1 µM", "measurement": "remaining binding", "value": "30%"}
{"SMILES": "Cc1cc(O)c(-c2ccc([C@@H](C)CN(C)C)cc2)c2c1[nH]c(=O)c1sccc12", "target": "PIK3CD", "effect on": "enzyme activity", "action": "inhibitor", "tested at": "0.1 µM", "measurement": "inhibition", "value": "-6.12%"}
{"SMILES": "CCCCC(=O)Nc1ccc(-c2ccc3ncn(CCC)c(=O)c3c2)cn1", "target": "PIK3CD", "effect on": "binding", "method": "competition with immobilised ligand", "tested at": "0.5 µM", "measurement": "remaining binding", "value": "100%"}
{"SMILES": "CO[C@@H]1[C@H](N(C)C(=O)c2ccccc2)C[C@H]2O[C@]1(C)n1c3ccccc3c3c4c(c5c6ccccc6n2c5c31)C(=O)NC4", "target": "PIK3CD", "effect on": "enzyme activity", "action": "inhibitor", "tested at": "1 µM", "measurement": "inhibition", "value": "0%"}
{"SMILES": "C[C@H]1CC[C@H](n2c3cnccc3c3cnc(Nc4ccc5c(n4)CCN(C(=O)CO)C5)nc32)CC1", "target": "PIK3CD", "effect on": "cell-free assay", "tested at": "1 µM", "measurement": "remaining signal", "value": "87%"}
{"SMILES": "C=CC(=O)N1CCC([C@@H]2CCNc3c(C(N)=O)c(-c4ccc(Oc5ccccc5)cc4)nn32)CC1", "target": "PIK3CD", "effect on": "enzyme activity", "action": "inhibitor", "tested at": "1 µM", "measurement": "inhibition", "value": "11%"}
{"SMILES": "COc1ccc2[nH]c3c4[nH]c5ccc(OC)cc5c4c4c(c3c2c1)C(=O)NC4=O", "target": "PIK3CD", "effect on": "binding", "tested at": "1 µM", "measurement": "remaining binding", "value": "64%"}
{"SMILES": "C#Cc1cc(-c2cc(Nc3nc(N[C@@H](C)c4ccc(F)cn4)ncc3Cl)n[nH]2)ccc1C=O", "target": "PIK3CD", "effect on": "enzyme activity", "action": "inhibitor", "tested at": "0.2 µM", "measurement": "inhibition", "value": "29.3%"}
